The values that follow come from PubChem BioAssay.

Calls of active or inactive are those of the source.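 The calls were made as follows: active = current rise at least 3 SD above the untreated control mean in each of two repeat wells; inactive = the rest.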

Potassium voltage-gated channel subfamily KQT member 1 (Homo sapiens), sequence (P51787 whole entry, looked up): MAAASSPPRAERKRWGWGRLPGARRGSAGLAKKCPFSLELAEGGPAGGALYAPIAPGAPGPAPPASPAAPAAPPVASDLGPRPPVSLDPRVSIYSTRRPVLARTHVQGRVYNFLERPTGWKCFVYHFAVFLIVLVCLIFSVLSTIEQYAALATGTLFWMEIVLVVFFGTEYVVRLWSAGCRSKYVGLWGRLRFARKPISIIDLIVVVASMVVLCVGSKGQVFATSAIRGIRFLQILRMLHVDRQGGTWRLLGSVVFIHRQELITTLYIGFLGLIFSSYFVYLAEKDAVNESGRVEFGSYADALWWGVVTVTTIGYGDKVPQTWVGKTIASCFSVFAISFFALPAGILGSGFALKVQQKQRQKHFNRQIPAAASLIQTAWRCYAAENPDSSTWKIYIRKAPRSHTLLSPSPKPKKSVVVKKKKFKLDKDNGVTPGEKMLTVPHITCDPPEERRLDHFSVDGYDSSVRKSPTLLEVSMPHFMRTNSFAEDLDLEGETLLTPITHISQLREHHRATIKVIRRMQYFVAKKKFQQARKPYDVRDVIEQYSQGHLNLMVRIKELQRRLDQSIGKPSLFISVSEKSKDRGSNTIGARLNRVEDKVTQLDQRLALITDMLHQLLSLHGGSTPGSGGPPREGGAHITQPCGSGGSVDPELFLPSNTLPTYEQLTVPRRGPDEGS

This assay addresses Potassium voltage-gated channel subfamily KQT member 1 (Homo sapiens) (UniProt P51787). Nature of the assay: KCNQ1 activators by electrophysiology – IonWorks patch clamp, KCNQ1-CHO cells, orthogonal assay for KCNQ1 potentiator project, confirmation (AID 493184).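 As to current potentiation: percent change of the same well's current before compound addition so 0% = no change.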 As to conditions: automated patch clamp current, at 10 µM; hits give high values. The method, boiled down: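 Read-out: Percent current increase versus pre-compound level | Assay system: CHO cells carrying KCNQ1 | Measured by: Automated perforated-patch electrophysiology | Medium: External bath solution at pH 7.4 | Dosing: One dose, 10 µM final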
Background: Patch clamp records ionic current or voltage across a cell membrane.
For the compound `COc1ccc(NC(=O)C(=O)NNC(=O)C(C)Oc2ccc(Cl)cc2Cl)cc1` (centres undefined), the result was inactive.
As to `O=C(Nc1nc2c(F)cc(F)cc2s1)C1COc2ccccc2O1` (centres undefined), the result was inactive.
As for `FC(F)Sc1nc2ccccc2[nH]1`, the result was inactive.
As for `CCn1c(CSc2nc3ccccc3n2C)nc2ccccc21`, the result was inactive.
Same read-out and setting: next, `Nc1c(-c2ccccc2)cnc2c(-c3ccccc3)cnn12`: “inactive”; `S=c1nc(-c2ccc(Br)cc2)oc2c1CCCC2`: “inactive”; `S=c1nc(C2CC2)[nH]c2ccccc12`: “inactive”.
Still for that read-out and setting: as for `FC(F)(F)c1cnc2c(c1)[nH]c(=S)n2-c1ccc(Cl)cc1`, the entry is “inactive”; as for `CCOC(=O)c1[nH]c(C=O)c(C(=O)OCC)c1C`, “inactive”.
On to `COC(=O)c1ccc(CNC(=O)c2ccc(COc3ccccc3)cc2)cc1`, for which the result was inactive.
On to `COc1ccc(C(=O)NC(=S)N2CCC(C)CC2)cc1Br`, for which the result was inactive.
Still for that read-out and setting: as for `C=CCn1c(N)c(C(=O)Nc2ccc(C)cc2)sc1=S`, the entry is “inactive”.
Turning to `O=C(CCc1ccccc1)Nc1nccs1`, the outcome was inactive.
Regarding `Cc1[nH]n(-c2cccc3ccccc23)c(=O)c1/C=N/c1sc2c(c1C#N)CCC2`, the outcome was inactive.
The same measure, in the same setting: next, `COc1cc(C(=O)NC(=S)N(CCc2ccccc2)CCc2ccccc2)cc(OC)c1OC`: “inactive”.
In the case of `Cc1ccc(-c2nc(N)s[n+]2-c2ccccc2)cc1`, the outcome was inactive.
Regarding `Cc1ccc2nc(NC(=O)c3ccc(Br)o3)sc2c1`, the result was inactive.
On the same count and under the same terms, next, `CN(C)C(=S)NC(=O)c1cccc(Cl)c1`: “inactive”.
Still for that read-out and setting: as for `CCCOc1ccccc1Cn1c(=O)oc2ccc(C)cc21`, the entry is “inactive”; as for `CC(=O)c1c(N2CCOCC2)[nH]c(-c2ccccc2)nc1=S`, “inactive”; as for `CC(=O)N1N=C(N)SC12CCCC2`, “inactive”.
Same read-out and setting: next, `CN(C)/C=N/S(=O)(=O)c1cccn1-c1ncc(C(F)(F)F)cc1Cl`: “inactive”; `COC(=O)c1ccc(C(=O)NC(=S)Nc2nc3c(s2)CCCC3)cc1`: “inactive”.
On to `COc1ccc(NC(=O)C(=O)NNC(=O)c2ccc(Cl)cc2Cl)cc1`, for which the result was inactive.
Consider `CCc1cc2c(=O)n(CCC(C)C)c(=S)[nH]c2s1`, for which the outcome was inactive.
Regarding `COc1cccc(C2=NOC(C(=O)NCc3ccccc3)C2)c1` (centres undefined), the outcome was inactive.
On the same count and under the same terms, as for `O=C(NC(=S)Nc1ccccc1)c1cccs1`, the entry is “inactive”; as for `COc1cc(C2NC(=O)NC(O)(C(F)(F)F)C2C(C)=O)cc(OC)c1OC` (centres undefined), “inactive”.
For the compound `CCOC(=S)NC(=O)c1sc2ccccc2c1Cl`, the result was inactive.
In the case of `COc1ccc2c(CCNC(=O)CN3C(=O)c4ccccc4C3=O)c[nH]c2c1`, the result was inactive.
Same read-out and setting: next, `O=C(COC(=O)C1CCC(=O)N1)Nc1ccc(Oc2ccccc2)cc1` (centres undefined): “inactive”; `Cc1ccc(C2=NOC(=O)/C2=C\C=C\c2ccccc2)cc1`: “inactive”; `N#C/C(=C/c1cn(-c2ccccc2)nc1-c1cccc(S(=O)(=O)N2CCOCC2)c1)C(=O)NCc1ccco1`: “inactive”.
The same measure, in the same setting: next, `CSC(=S)N/N=C(\C)c1ccc(Br)cc1`: “inactive”.
For the compound `COc1ccc(-c2oc3ccccc3c(=O)c2OC(C)=O)cc1`, the outcome was inactive.
Turning to `Cc1ccc(S(=O)(=O)NN2C(=O)/C(=C/c3cccc(F)c3)SC2=S)cc1`, the current potentiation is 37.3% (active).
`S=c1[nH]nc(-c2cccs2)n1/N=C/c1c(Cl)cccc1Cl`: the outcome was inactive.
Regarding `CCc1nnc(SCC(=O)Nc2nnc(C)s2)n1CC1CCCO1` (centres undefined), the outcome was inactive.
In the case of `CC(=O)O[C@H]1CSC[C@H]1NC(=O)c1ccccc1`, the result was inactive.
